Source: PubChem BioAssay
Sampled rows, rich in hits. Any-hit rate of the full collection: about 4.8%.
Beta cell apopt = inhibitors of cytokine-induced beta cell apoptosis, primary screen, luminescence. protection from apoptosis, % (no concentration beside the values). AID 435005, 2010. 300,000 compounds, 0.8% hits. INS-1E cytokine-induced death, ATP luminescence, 48 h; percent of positive-control rescue, neutral wells zero;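 active = Every replicate reaches about 75%, or at least half do and their mean reaches it too, limit read from the data; inconclusive = At least half of replicates reach the limit but their mean does not; inactive = Under half of replicates reach the limit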;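 note: 0% = cytokine-treated negative control wells and 100% = positive control rescue; higher means more ATP so stronger rescue from cytokine killing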
SKKanGAS inh = S. pyogenes SKKanGAS growth inhibitors in kanamycin, primary screen, streptokinase expression inhibitor project, SKKanGAS strain, BacTiter-Glo luminescence; inhibition, % at 7.5 µM; 300,000 compounds, 1.3% hits; 6 h;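 active = mean replicate score, as percent of positive control median, at least 50; inconclusive = mean below 50 but one replicate at or above 50; inactive = mean and every replicate below 50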;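 note: strain carries kanamycin resistance gene driven by streptokinase promoter and grows in 40 µg/ml kanamycin; loss of luminescence reflects streptokinase promoter inhibition or plain growth inhibition; 0% = median of DMSO wells and 100% = positive control at its reference dose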
XBP1 UPR activ = activators of adaptive XBP1 UPR arm, primary screen, cell-based, CHO-XBP1 luciferase reporter, luminescence, uHTS; IRE1-XBP1 UPR activation; percent of tunicamycin response, DMSO as zero; activation, % at 20 µM; 330,000 compounds, 0.33% hits; AID 463104, 2010;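 active = versus positive control, 20 µM dose yields 30% or more activation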;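 note: 100% = tunicamycin at 10 µg/mL and 0% = DMSO only wells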
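Test system: CHO-XBP1 luciferase reporter cells | Buffer or medium: Serum-containing F12 medium, 10% FBS | Schedule: 6 h compound exposure at 37 °C, 5% CO2 | Detection: Steady-Glo luciferase glow luminescence, 10 min after reagent addition | Read-out basis: Activation, % of tunicamycin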
CSC inhib = cancer stem cell viability inhibitors, primary screen, luminescence | AID 2717, 2010 | inhibition, % at 7.5 µM | cancer stem cell-like cells viability | 300,000 compounds, 1.1% hits; in the data active = inhibition above about 75%; inconclusive = no clear call, values can overlap the other calls; tested in HMLE shEcad cells
CHOP UPR activ = activators of apoptotic CHOP UPR arm, primary screen, cell-based, CHO-CHOP luciferase reporter, luminescence, uHTS; UPR activation; percent of tunicamycin response over DMSO baseline; 330,000 compounds, 0.34% hits; activation, % at 10 µM;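 active = at 10 µM dose, activation of 40% or more, normalized to positive control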;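 note: 100% = tunicamycin at 10 µg/mL and 0% = DMSO alone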
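Material: CHO-CHOP cells, stable luciferase reporter of PERK-eIF2a-CHOP signalling; quantity: 500 reporter cells seeded per well; buffer or medium: F12 medium containing 10% fetal bovine serum; compound: one dose, 10 µM in 0.5% DMSO; incubation: 6 h compound treatment, 37 °C; measured by: Steady-Glo luciferase luminescence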
Mdm2-MdmX inh = inhibitors of human Mdm2-MdmX association, primary screen, cell-based, luminescence, split luciferase, SaOS-2, uHTS | Protein Mdm4 (Homo sapiens) + E3 ubiquitin-protein ligase Mdm2 (Homo sapiens), … | SaOS-2 split-luciferase Mdm2/MdmX complementation | inhibition, % at 8 µM | 330,000 compounds, 3% hits;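 active = inhibition of at least 50% at 8 µM in the primary screen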
Target sequence (O15151 whole entry, looked up): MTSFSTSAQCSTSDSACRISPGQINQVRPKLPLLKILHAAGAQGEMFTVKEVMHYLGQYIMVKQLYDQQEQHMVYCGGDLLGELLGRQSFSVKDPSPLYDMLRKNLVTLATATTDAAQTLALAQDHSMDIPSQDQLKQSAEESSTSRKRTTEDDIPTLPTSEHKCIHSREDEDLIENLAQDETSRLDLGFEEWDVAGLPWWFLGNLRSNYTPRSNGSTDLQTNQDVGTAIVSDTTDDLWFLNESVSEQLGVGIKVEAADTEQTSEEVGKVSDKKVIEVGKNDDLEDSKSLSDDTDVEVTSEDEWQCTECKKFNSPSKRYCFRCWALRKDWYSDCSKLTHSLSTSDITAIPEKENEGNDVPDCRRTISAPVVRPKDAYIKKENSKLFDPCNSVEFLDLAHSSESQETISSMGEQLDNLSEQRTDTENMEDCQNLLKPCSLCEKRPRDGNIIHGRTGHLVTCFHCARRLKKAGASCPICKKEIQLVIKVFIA
Target sequence (Q00987 whole entry, looked up): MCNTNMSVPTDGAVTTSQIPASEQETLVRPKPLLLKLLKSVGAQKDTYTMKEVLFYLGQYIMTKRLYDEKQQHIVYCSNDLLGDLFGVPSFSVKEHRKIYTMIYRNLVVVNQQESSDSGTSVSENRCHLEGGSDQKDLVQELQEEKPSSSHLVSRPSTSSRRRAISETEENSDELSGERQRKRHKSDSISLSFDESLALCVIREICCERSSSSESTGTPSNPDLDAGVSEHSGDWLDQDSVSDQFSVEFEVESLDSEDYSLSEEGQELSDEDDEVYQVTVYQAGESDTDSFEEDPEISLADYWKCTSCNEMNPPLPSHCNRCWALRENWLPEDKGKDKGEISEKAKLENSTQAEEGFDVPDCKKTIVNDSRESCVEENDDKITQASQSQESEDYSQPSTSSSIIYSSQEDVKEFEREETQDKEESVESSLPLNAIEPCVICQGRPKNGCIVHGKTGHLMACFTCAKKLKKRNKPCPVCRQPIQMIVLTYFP
* marks the source's active call; other numbers are inactive results; ? = inconclusive; nt = no result given.

SMILES	Beta cell apopt	SKKanGAS inh	XBP1 UPR activ	CSC inhib	CHOP UPR activ	Mdm2-MdmX inh
COc1ccc(C(C)NC(=S)NC2CCCC2)cc1OC (stereo not given)	3	-5	-1	-9	1	18
Cc1ccc(NC(=O)N2C3CCCC2CC(NC(=O)C(C)(C)C)C3)cc1 (stereo not given)	-5	-1	-3	-2	1	-9
CCN1C(=O)[C@H]2[C@@H](c3ccc(-c4ccc(F)cc4)cc3)N[C@@](C)(C(=O)OC)[C@H]2C1=O	-7	nt	0	nt	1	7
COc1cc(NC(=O)Cc2ccccc2)ccc1NC(=O)c1ccccc1	nt	17	-5	1	1	-5
O=S1(=O)c2ccccc2N=NN1Cc1ccc(Cl)c(Cl)c1	-10	13	0	-6	1	-7
Cc1ccc(NS(=O)(=O)c2cc([N+](=O)[O-])ccc2NNC(=S)Nc2cccc(Cl)c2)c(C)c1	7	88*	nt	100*	nt	nt
CCc1ccc(-c2cc3c(=O)n(CC(=O)N4CCCC4)nc(C)n3n2)cc1	1	-2	0	-8	2	23
CN1/C(=C\C(=O)Nc2ccc(Br)cc2)C(C)(C)c2ccccc21	-17	71*	1	76*	3	6
COc1cc(Br)cc(/C=N/NC(=O)Cc2ccccc2)c1O	20	109*	-2	10	0	40
O=C(Nc1ccc(O)cc1)c1ccc(NC(=O)c2cccs2)cc1	-5	-2	2	85*	3	-13
C/C(=N\Nc1ccc(C(=O)O)cc1)c1ccc2c(c1)Nc1ccccc1S2	-25	81*	-3	20	3	20
CCN1CCN(c2ccc(NC(=O)c3ccc(Cl)c(S(=O)(=O)N4CCCC4)c3)cc2)CC1	nt	nt	-5	nt	0	2
O=Nc1c(O)n(Cc2ccc(Cl)c(Cl)c2)c2ccccc12	11	24	2	84*	-1	49
Cc1cccc(NC2=C(NC(=O)c3ccccc3)C(=O)c3ccccc3C2=O)c1	78*	26	-1	16	1	9
CC(C)OCCCNc1ncnc2c1[nH]c1ccccc12	125*	-12	1	nt	1	1
CCC(C)NC(=O)CCn1c(=O)c2cccn2c2ccc(F)cc21 (stereo not given)	1	3	-3	-9	0	18
CC(C)CN(C(=O)C1COc2ccccc2O1)c1c(N)n(CC(C)C)c(=O)[nH]c1=O (stereo not given)	-3	nt	1	nt	0	21
COc1cccc(CCC(=O)N2CCC(n3nccc3NC(=O)CC(C)C)CC2)c1	-1	5	-3	9	2	9
Cc1[nH]c(-c2ccc(F)cc2)cc1C(=O)N1CCN(c2cccc(Cl)c2)CC1	-8	67*	-4	24	2	38
Cc1ccc(NC(=O)c2cc(S(=O)(=O)NCCC3=CCCCC3)ccc2F)cc1	105*	16	-3	nt	2	8
COc1ccc(NS(=O)(=O)c2cccc(C(=O)NNC(=O)CNC(=O)c3cccc(C)c3)c2)cc1	-10	-10	-5	0	6	26
CN(C)CCCNC(=O)/C(=C/c1ccc(-c2ccc([N+](=O)[O-])cc2)o1)NC(=O)c1ccccc1	3	2	0	36	1	24
Oc1cccc(C(=S)N2CCC(Cc3ccccc3)CC2)c1	-3	7	-3	39	3	15
N#C/C(=C\c1ccc(O)c(O)c1)C(=O)NCCCc1ccccc1	-8	1	5	68	151*	23
CC(CCCC(C)(C)O)NC(=O)c1cc(COc2ccc3ncccc3c2)on1 (stereo not given)	88*	-4	-4	-6	4	16
SMILES	Beta cell apopt	SKKanGAS inh	XBP1 UPR activ	CSC inhib	CHOP UPR activ	Mdm2-MdmX inh
COc1ccccc1-c1cn[nH]c1-c1ccc(OCc2ccccc2)cc1O	-2	48	-2	34	-1	13
Cc1ccc(Cc2cnc(NC(=O)c3cccs3)s2)cc1	5	78*	-1	-23	5	-203
Cc1ccc(S(=O)(=O)N2CCCNCC2)cc1	2	-8	-3	51	-2	10
COc1ccc(O)c(/C=N/NC(=S)Nc2cccc(S(=O)(=O)N(C)C)c2)c1	65	-2	nt	97*	nt	nt
COc1cc2cc(C(=O)N3CCOCC3)cc(-c3ccc(C)cc3)c2cc1OC	101*	-2	-2	-2	1	19
Cc1nc2ccccc2c(=O)n1NC(=O)c1c(O)c2c(n(CC(C)C)c1=O)CCCC2	-3	33	1	nt	3	46
N#Cc1c(Nc2ccccc2)sc(C(=O)c2ccccc2)c1N	2	3	6	13	-4	4
Oc1cccc(-c2nc3ccc4ccccc4c3c3c2CCC3)c1	5	63*	3	-5	4	-93
CC1Cc2ccccc2N1S(=O)(=O)c1cccc(C(=O)NCc2ccccn2)c1 (stereo not given)	0	nt	1	-8	1	-2
COc1ccc(Br)cc1CN(C)C(=O)c1cnc(C)cn1	-3	0	1	-8	0	0
O=C(NC(=S)Nc1ccc(NC(=O)c2cccs2)cc1)c1ccco1	0	-3	0	-1	3	-29
CN1CCN(c2ccccc2NC(=O)c2ccc(-c3ccc(Br)cc3)o2)CC1	35	3	3	61	2	48
O=C1c2ccccc2CC1(Cc1ccccc1)Cc1ccccc1	0	57*	-2	0	2	23
COc1ccc(CCC(C)NCC2CCCCC2)cc1 (stereo not given)	-7	4	-3	93*	-1	-34
Cc1oc(C(C)(C)C)cc1C(=O)N1CCN(C(c2ccccc2)c2ccccc2)CC1	14	63*	-2	49	0	19
CCCn1c(=S)[nH]c2cc(C(=O)N3CCN(C4CCCCC4)CC3)ccc2c1=O	3	-17	-5	8	-2	17
CC(=O)c1c(O)cc(O)c(C(C)=O)c1O	nt	91*	0	-3	-1	8
COc1ccc(S(=O)(=O)N2CCCCCC2)cc1C(=O)Nc1ccccn1	-7	-4	-1	nt	0	6
O=C(CN1CCCC1)Nc1sc2c(c1C(=O)Nc1ccc(Br)cc1)CCC2	nt	61*	-5	12	2	-7
CCCC(=O)NC(C)C(c1cccs1)N1CCN(C)CC1 (stereo not given)	-3	-7	-1	nt	-2	-28
CC1CCc2nc3ccccc3c(C(=O)OCC(=O)N3CCc4ccccc43)c2C1 (stereo not given)	11	13	2	4	0	-1
O=C(CSc1nc(N2CCOCC2)nc(N2CCOCC2)n1)Nc1cccc(C(F)(F)F)c1	nt	54*	-1	-5	0	20
